Pf Dd2 inh – P. falciparum Dd2 growth inhibitors, primary screen, SYBR Green fluorescence, single dose replicates; 72 h; stronger effect = lower value; activity change, % at 10 µM; hit rate 2.3% among 94,000; AID 1159554, 2015; in the data active = activity change below about -80%; inconclusive = no clear call, values can overlap the other calls
KDM4C inh – inhibitors of GASC-1 (KDM4C) histone demethylase, primary screen, biochemical, single concentration HTS | Lysine-specific demethylase 4C (Homo sapiens), Q9H3R0 | hit rate 0.15% among 96,000 | inhibition, % at 12.5 µM | GST-KDM4C 2-372, H3K9me3 peptide, LANCE TR-FRET;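 active = mean replicate inhibition above about 25%, with at least 55% of replicates also reaching it, limit read from the data, passing the limit was not always enough; inconclusive = only one of those two conditions met; inactive = neither condition met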
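Material: GST-tagged GASC-1 (JMJD2C) catalytic fragment, aa 2-372 / Quantity: enzyme final amount 10 nM / Medium: HEPES buffer, pH 7.5, plus ascorbate / Doses: one test concentration per compound / Incubation: 30 min reaction, 60 min detection, RT / Measured by: LANCE TR-FRET / Read-out: inhibition from TR-FRET ratio decrease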
T cruzi growth-1 – T. cruzi intracellular proliferation inhibitors, primary screen, cell-based, beta-gal Tulahuen parasites, NIH3T3 host, luminescence; T. cruzi beta-gal in NIH3T3, GalScreen luminescence, 90 h; inhibition, % at 8.34 µM; hit rate 5.9% among 77,000; AID 624255, 2012;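 active = mean inhibition above about 93%, with at least 55% of replicates each passing it, limit read from the data, passing the limit was not always enough; inconclusive = only one of those two conditions holds; inactive = neither condition holds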
IDH1 mut inh – inhibitors of IDH1 R132H reductase, primary screen, biochemical, plate reader, single point. Isocitrate dehydrogenase [NADP] cytoplasmic (Homo sapiens), O75874. diaphorase/resazurin fluorescence, 60 min. inhibition, % at 10 µM. hit rate 0.18% among 70,000. AID 624101, 2012; in the data active = inhibition above about 34%; inconclusive = no clear call, values can overlap the other calls; inactive = below about 11%;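 also: 0% = DMSO and 100% = no enzyme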
Target sequence (O75874 whole entry R132H): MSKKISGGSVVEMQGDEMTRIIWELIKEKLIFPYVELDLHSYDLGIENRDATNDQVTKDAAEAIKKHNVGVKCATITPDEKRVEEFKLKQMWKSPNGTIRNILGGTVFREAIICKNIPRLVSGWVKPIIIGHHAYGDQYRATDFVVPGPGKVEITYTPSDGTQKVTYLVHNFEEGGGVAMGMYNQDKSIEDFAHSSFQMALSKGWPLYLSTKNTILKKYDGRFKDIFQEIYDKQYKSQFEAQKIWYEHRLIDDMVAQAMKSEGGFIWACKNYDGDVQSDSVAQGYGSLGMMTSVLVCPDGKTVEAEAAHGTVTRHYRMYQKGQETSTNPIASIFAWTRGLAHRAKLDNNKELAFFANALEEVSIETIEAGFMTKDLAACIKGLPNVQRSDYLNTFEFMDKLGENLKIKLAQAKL
T cruzi growth-2 – T. cruzi intracellular proliferation inhibitors, confirmation, cell-based, NIH3T3 host, beta-gal parasite, luminescence, cherry-pick. T. cruzi beta-gal in NIH3T3, GalScreen luminescence, 90 h. shares compounds with T cruzi growth-1. inhibition, % at 8.35 µM. hit rate 72% among 5,600. AID 651739, 2012;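 active = mean replicate inhibition above about 95% and at least 55% of replicates individually reaching it, limit read from the data; inconclusive = only one of the two criteria is met; inactive = neither criterion is met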
T cruzi growth-3 – inhibitors of intracellular T. cruzi replication, confirmation, NIH3T3 host cells, beta-gal parasites, cherry-pick, set 2 | T. cruzi beta-gal in NIH3T3, GalScreen luminescence, 90 h | inhibition, % at 2.09 µM | shares compounds with T cruzi growth-1 | hit rate 21% among 5,600 | AID 651740, 2012;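 active = mean inhibition above about 95%, with at least 55% of replicates also reaching it, limit read from the data; inconclusive = meets just one of the two conditions; inactive = meets neither condition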;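 also: plate controls were neutral control median for no effect and positive control median for full effect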
3T3 cytotox – cytotoxicity in mouse NIH/3T3 fibroblasts, confirmation, cytotoxicity control for T. cruzi proliferation inhibitor project, cell-based, cherry-pick, single point; NIH/3T3 viability, CellTiter-Glo ATP luminescence, 90 h; cytotoxicity (signal decrease), % at 8.35 µM; hit rate 14% among 5,600; shares compounds with T cruzi growth-1; AID 651742, 2012;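 active = mean signal decrease across replicates above about 35% based on untreated-well scatter, with enough replicates individually passing, limit read from the data; inconclusive = no rule stated though some were filed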;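 also: 0% = median of neutral control wells and 100% = median of positive control wells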
NIH3T3 tox 2 – NIH/3T3 fibroblast cytotoxicity, confirmation, cytotoxicity control, cell-based, cherry-pick, single point, set 2. shares compounds with T cruzi growth-1. NIH/3T3 viability, CellTiter-Glo ATP luminescence, 90 h. hit rate 56% among 5,600. inhibition, % at 24.9 µM;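 active = mean loss of cell viability signal at or above a set limit, and enough replicates individually reaching it; inconclusive = meets only the mean limit or only the replicate share; inactive = meets neither condition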;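 also: 0% = median of neutral control wells and 100% = median of positive control wells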
* marks the source's active call; other numbers are inactive results; ? = inconclusive; · = no result given; ! = repeats disagree. Only some compounds are listed: those with a hit (about 5.8% of all), similar ones and a draw of the others.

SMILES | Pf Dd2 inh | KDM4C inh | T cruzi growth-1 | IDH1 mut inh | T cruzi growth-2 | T cruzi growth-3 | 3T3 cytotox | NIH3T3 tox 2
Cc1ccc(N(CC(=O)Nc2ccccc2F)S(C)(=O)=O)cc1Cl | · | · | · | 0 | · | · | · | ·
C[C@@H]1CCCCO[C@H](CN(C)CC2CCCCC2)[C@H](C)CN([C@H](C)CO)C(=O)c2cc(NC(=O)Nc3ccc(C(F)(F)F)cc3)ccc2O1 | -78 | · | ? | -2 | 2 | -1 | -4 | -2
C[C@@H]1CN([C@H](C)CO)S(=O)(=O)c2ccc(/C=C/c3ccccc3)cc2O[C@@H]1CN(C)C(=O)Nc1cccc(F)c1 | -66 | -2 | 124* | -3 | 101* | 108* | 22 | 30
C[C@@H](O)C#Cc1ccc([C@H]2[C@@H](CO)N3CCCCN(C(=O)c4ccncc4)C[C@H]23)cc1 | 23 | 1 | 16 | · | · | · | · | ·
COc1ccc(S(=O)(=O)N(C)C[C@H]2OCCCC[C@@H](C)Oc3ccc(NS(=O)(=O)c4cn(C)cn4)cc3C(=O)N([C@@H](C)CO)C[C@H]2C)cc1 | -48 | -1 | 103* | · | 107* | 33 | -27 | -14
Cc1ccc(S(=O)(=O)Nc2ccc3c(c2)C(=O)N([C@H](C)CO)C[C@@H](C)[C@@H](CN(C)C)O3)cc1 | 16 | 2 | · | 0 | · | · | · | ·
C[C@@H]1CN([C@H](C)CO)C(=O)c2cccc(NC(=O)c3nc4ccccc4s3)c2O[C@@H]1CN(C)C(=O)Nc1ccc(C(F)(F)F)cc1 | -65 | -1 | 80 | · | · | · | · | ·
COc1ccc(NC(=O)Nc2ccc3c(c2)C(=O)N([C@@H](C)CO)C[C@H](C)[C@@H](CN(C)S(=O)(=O)c2ccc(C)cc2)OCCCC[C@@H](C)O3)cc1 | -83* | 0 | 97* | 0 | 111* | 52 | -18 | 8
CCc1cccc(C)c1NC(=O)CSc1nnc(-c2cccnc2)n1C | · | · | · | 0 | · | · | · | ·
COc1ccccc1C#Cc1ccc2c(c1)O[C@H](CN(C)Cc1ccccc1)[C@H](C)CN([C@H](C)CO)S2(=O)=O | -40 | 4 | 121* | 0 | 104* | 87 | -8 | 16
Cc1ccc(S(=O)(=O)N(C)C[C@H]2OCCCC[C@@H](C)Oc3ccc(NC(=O)NC4CCCCC4)cc3C(=O)N([C@@H](C)CO)C[C@H]2C)cc1 | -55 | -1 | 100* | · | 108* | 31 | -6 | -54
Cc1ccc(S(=O)(=O)Nc2ccc3c(c2)C(=O)N([C@@H](C)CO)C[C@@H](C)[C@@H](CN(C)S(=O)(=O)c2ccc(Cl)cc2)OCCCC[C@@H](C)O3)cc1 | -69 | 1 | 47 | · | · | · | · | ·
CCCC(=O)Nc1ccc2c(c1)C(=O)N(C)C[C@H](OC)[C@H](C)CN(Cc1ccncc1)[C@@H](C)CO2 | · | 2 | -30 | 0 | · | · | · | ·
COc1ccccc1NC(=O)N(C)C[C@@H]1Oc2ncc(Br)cc2C(=O)N([C@H](C)CO)C[C@H]1C | -5 | 1 | 23 | -7 | · | · | · | ·
C[C@H](CO)N1C[C@H](C)[C@H](CN(C)C(=O)C2CCC2)Oc2cc(-c3ccncc3)ccc2S1(=O)=O | -30 | 3 | 85 | · | · | · | · | ·
O=S(=O)(c1ccc(F)cc1)N1CCCCN2[C@H](C1)[C@H](c1ccc(-c3ccccc3)cc1)[C@@H]2CO | -23 | 0 | 64 | · | · | · | · | ·
N#Cc1ccc(-c2ccc3c(c2)[C@H]2[C@H](CCN2S(=O)(=O)c2ccccc2F)[C@H](CO)N3)cc1 | -2 | 0 | 6 | · | · | · | · | ·
C/C=C/c1ccc2c(c1)O[C@H](CN(C)Cc1ccccc1F)[C@H](C)CN([C@H](C)CO)S2(=O)=O | -1 | 0 | 109* | 0 | 102* | 69 | 27 | 105*
C[C@H](CO)N1C[C@H](C)[C@@H](CN(C)Cc2ccc(Oc3ccccc3)cc2)Oc2c(NS(=O)(=O)c3ccc(Cl)cc3)cccc2C1=O | -48 | -2 | 102* | · | ? | 77 | 21 | 100*
